The record followed here is ChEMBL document CHEMBL1135573, “New stereocontrolled synthesis and biological evaluation of 5-(1'-hydroxyalkyl)-3-methylidenetetrahydro-2-furanones as potential cytotoxic agents” (J Med Chem, 2002).

One data set relates to HL-60. Briefly: Compound was evaluated for in vitro cytotoxic activity against human HL-60 leukemia cell line. The class given is functional, cell-based.
The subject of the next data set is L1210. Briefly: Compound was evaluated for in vitro cytotoxic activity against mouse L-1210 leukemia cell line. The class given is functional, cell-based.
The nature of data set [1]: Partition coefficient (logP). The class given is physicochemical. Particulars: octanol/water. Summed up:
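log P (1-octanol/water) computed with a standard software package. For one analogue it was also measured by a spectrophotometric method.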

For orientation: IC50 means the concentration that inhibits the measured activity by half. A higher IC50 goes with weaker potency in that assay. A word on the logP: it is the decadic logarithm of the partition coefficient of the neutral form, usually between octanol and water.

On to CARBOPLATIN, for which the IC50 in the data set with HL-60 (hl-60) is 2.9 µM; with L1210 (l1210), 9.7 µM.
As to `C=C1C[C@H]([C@H](O)CCC)OC1=O`, the half-maximal inhibitory concentration (IC50) in the data set with HL-60 (Homo sapiens, HL-60) turned out to be 51.9 µM; in the data set on L1210 (Mus musculus, L1210) it was 18.5 µM. In data set [1], this compound registered a logP of 1.59.
For the compound `C=C1C[C@H]([C@@H](O)c2ccccc2)OC1=O`, the IC50 in the data set with HL-60 (Homo sapiens, HL-60) is 41.2 µM; in the data set with L1210 (Mus musculus, L1210) it was 7.5 µM.
On to `C=C1C[C@H]([C@@H](C)O)OC1=O`, for which the half-inhibitory concentration (IC50) came out at 47.3 µM with HL-60 (Homo sapiens, HL-60) and 19.3 µM in the data set with L1210 (Mus musculus, L1210). For the same compound, in data set [1], the logP turned out to be 0.55.
For the compound `C=C1C[C@](C)(CO)OC1=O`, the IC50 in the data set on HL-60 (Homo sapiens, HL-60) was 51.3 µM; in the data set on L1210 (Mus musculus, L1210), 26.7 µM. The compound further yielded a logP in data set [1] of 0.44.
With `C=C1C[C@H]([C@H](C)O)OC1=O`, the IC50 is 46.8 µM in the data set on HL-60 (Homo sapiens, HL-60) and 17.3 µM in the data set with L1210 (Mus musculus, L1210).
For `C=C1C[C@H]([C@H](O)c2ccccc2)OC1=O`, the IC50 in the data set with HL-60 (Homo sapiens, HL-60) is 36.4 µM; in the data set on L1210 (Mus musculus, L1210) it was 6.9 µM; with L1210 (l1210) it was 8 µM. Also, the logP in data set [1] turned out to be 1.8.
As for `C=C1C[C@H]([C@@H](O)CCC)OC1=O`, the IC50 was determined as 52.6 µM in the data set on HL-60 (Homo sapiens, HL-60) and 16.9 µM in the data set on L1210 (Mus musculus, L1210).
